Source: ChEMBL document CHEMBL1123779, “Modifications of primaquine as antimalarials. 4. 5-Alkoxy derivatives of primaquine” (J Med Chem, 1987)

The molecules below were run on Plasmodium berghei (assay: Blood schizonticidal antimalarial activity in the trophozoite-induced Plasmodium berghei infection in mice (Mus musculus) at 20 mg/kg). Settings: not given.
Assay type: functional
Set-up: unit not given beside the values
Outline: (§1)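 Run at the Rane Laboratory in mice infected with blood-induced P. berghei, five animals per group. Activity is the increase in mean survival time over untreated infected controls. A compound counts as active when treated-group MST is more than twice the control MST. Cures are mice surviving at 60 days postinfection.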

Structure (SMILES) | Delta MST
COc1cc(NC(C)CCCN)c2nc(C)ccc2c1 (stereo not given) | 3.1
CCCC(CC)Oc1c(OC)cc(NC(C)CCCN)c2ncc(C)cc12 (stereo not given) | 5.3
CCCCCCCCCCOc1c(OC)cc(NC(C)CCCN)c2ncccc12 (stereo not given) | 0.1
CCCCCCOc1c(OC)cc(NC(C)CCCN)c2ncccc12 (stereo not given) | 3.7
CCCCCCCCCCCCOc1c(OC)cc(NC(C)CCCN)c2nccc(C)c12 (stereo not given) | 3.2

What follows are molecules tested on Plasmodium cynomolgi (assay: Cures in Plasmodium cynomolgi infected Rhesus monkeys (Macaca mulatta) on 1 mg/kg/day after 7 days; cured 3 of 3). Settings: not given.
Assay type: functional

Structure (SMILES) | Cures/no. of animals
CCCCCCOc1c(OC)cc(NC(C)CCCN)c2ncccc12 (stereo not given) | 3

What follows are molecules tested on Plasmodium berghei (assay: Suppressive blood schizonticidal antimalarial activity evaluated in the trophozoite-induced Plasmodium berghei infection in mice (Mus musculus) at a dose 640 mg/kg given as number of toxic deaths). Settings: in vivo.
Assay type: toxicity, organism-based
Set-up: dose 640 mg/kg
Outline: (§2)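 Rane Laboratory mouse test with blood-induced P. berghei infection, five mice per group. Toxic deaths are deaths occurring before the 6th day postinfection.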

Structure (SMILES) | Toxic deaths
COc1cc(NC(C)CCCN)c2nc(C)ccc2c1 (stereo not given) | 5
CCCC(CC)Oc1c(OC)cc(NC(C)CCCN)c2ncc(C)cc12 (stereo not given) | 5
CCCCCCOc1c(OC)cc(NC(C)CCCN)c2ncccc12 (stereo not given) | 1

What follows are molecules tested on Mus musculus (assay: Suppressive blood schizonticidal antimalarial activity evaluated in the trophozoite-induced Plasmodium berghei infection in mice (Mus musculus) at a dose 640 mg/kg given as no. of cures). Settings: not given.
Assay type: functional
Outline: (§3)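 Run at the Rane Laboratory with blood-induced P. berghei infections in mice, five animals per group. A cure is a mouse surviving to 60 days postinfection. Deaths before day 6 are recorded separately as toxic deaths. Activity is scored from the increase in mean survival time over untreated controls, and counts as active when treated MST is more than twice control MST.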

Structure (SMILES) | Cures
CCCCCCCCCCOc1c(OC)cc(NC(C)CCCN)c2ncccc12 (stereo not given) | 2
CCCCCCCCCCCCOc1c(OC)cc(NC(C)CCCN)c2nccc(C)c12 (stereo not given) | 5

What follows are molecules tested on Mus musculus (assay: Suppressive blood schizonticidal antimalarial activity evaluated in the trophozoite-induced Plasmodium berghei infection in mice (Mus musculus) at a dose 160 mg/kg given as no. of toxic deaths). Settings: not given.
Assay type: functional
Outline: as §2

Structure (SMILES) | Toxic deaths
CCCC(CC)Oc1c(OC)cc(NC(C)CCCN)c2ncc(C)cc12 (stereo not given) | 4

The molecules below were run on Mus musculus (assay: Suppressive blood schizonticidal antimalarial activity evaluated in the trophozoite-induced Plasmodium berghei infection in mice (Mus musculus) at a dose 320 mg/kg given as number of cures). Settings: not given.
Assay type: functional
Outline: as §3

Structure (SMILES) | Cures
CCCCCCCCCCCCOc1c(OC)cc(NC(C)CCCN)c2nccc(C)c12 (stereo not given) | 5

What follows are molecules tested on Mus musculus (assay: Suppressive blood schizonticidal antimalarial activity evaluated in the trophozoite-induced Plasmodium berghei infection in mice (Mus musculus) at a dose 320 mg/kg given as no. of toxic deaths). Settings: not given.
Assay type: functional
Outline: as §2

Structure (SMILES) | Toxic deaths
COc1cc(NC(C)CCCN)c2nc(C)ccc2c1 (stereo not given) | 1
CCCC(CC)Oc1c(OC)cc(NC(C)CCCN)c2ncc(C)cc12 (stereo not given) | 5

These molecules were tested on Mus musculus (assay: Suppressive blood schizonticidal antimalarial activity evaluated in the trophozoite-induced Plasmodium berghei infection in mice (Mus musculus) at a dose 80 mg/kg). Settings: not given.
Assay type: functional
Set-up: unit not given beside the values
Outline: as §1

Structure (SMILES) | Delta MST
COc1cc(NC(C)CCCN)c2nc(C)ccc2c1 (stereo not given) | 7.3
CCCCCCCCCCOc1c(OC)cc(NC(C)CCCN)c2ncccc12 (stereo not given) | 2.9
CCCCCCCCCCCCOc1c(OC)cc(NC(C)CCCN)c2nccc(C)c12 (stereo not given) | 7.6

These molecules were tested on Mus musculus (assay: Suppressive blood schizonticidal antimalarial activity evaluated in the trophozoite-induced Plasmodium berghei infection in mice (Mus musculus) at a dose 160 mg/kg given as no. of cures). Settings: not given.
Assay type: functional
Outline: as §3

Structure (SMILES) | Cures
CCCCCCOc1c(OC)cc(NC(C)CCCN)c2ncccc12 (stereo not given) | 1
CCCCCCCCCCCCOc1c(OC)cc(NC(C)CCCN)c2nccc(C)c12 (stereo not given) | 4

These molecules were tested on Mus musculus (assay: Suppressive blood schizonticidal antimalarial activity evaluated in the trophozoite-induced Plasmodium berghei infection in mice (Mus musculus) at a dose 40 mg/kg). Settings: not given.
Assay type: functional
Set-up: unit not given beside the values
Outline: as §1

Structure (SMILES) | Delta MST
COc1cc(NC(C)CCCN)c2nc(C)ccc2c1 (stereo not given) | 5.5
CCCCCCCCCCOc1c(OC)cc(NC(C)CCCN)c2ncccc12 (stereo not given) | 0.1
CCCCCCOc1c(OC)cc(NC(C)CCCN)c2ncccc12 (stereo not given) | 6.5
CCCCCCCCCCCCOc1c(OC)cc(NC(C)CCCN)c2nccc(C)c12 (stereo not given) | 6.4

What follows are molecules tested on Mus musculus (assay: Suppressive blood schizonticidal antimalarial activity evaluated in the trophozoite-induced Plasmodium berghei infection in mice (Mus musculus) at a dose 10 mg/kg). Settings: not given.
Assay type: functional
Outline: as §1

Structure (SMILES) | Delta MST
CCCCCCCCCCCCOc1c(OC)cc(NC(C)CCCN)c2nccc(C)c12 (stereo not given) | 2

These molecules were tested on Mus musculus (assay: Suppressive blood schizonticidal antimalarial activity evaluated in the trophozoite-induced Plasmodium berghei infection in mice (Mus musculus) at a dose 80 mg/kg given as no. of cures). Settings: not given.
Assay type: functional
Outline: as §3

Structure (SMILES) | Cures
CCCC(CC)Oc1c(OC)cc(NC(C)CCCN)c2ncc(C)cc12 (stereo not given) | 1
CCCCCCOc1c(OC)cc(NC(C)CCCN)c2ncccc12 (stereo not given) | 1

Each molecule was assayed on Plasmodium cynomolgi (assay: Cures in Plasmodium cynomolgi infected Rhesus monkeys (Macaca mulatta) on 10.0 mg/kg/day after 7 days; cured 1 of 1). Settings: not given.
Assay type: functional

Structure (SMILES) | Cures/no. of animals
CCCCCCCCCCOc1c(OC)cc(NC(C)CCCN)c2ncccc12 (stereo not given) | 1
CCCCCCOc1c(OC)cc(NC(C)CCCN)c2ncccc12 (stereo not given) | 1

What follows are molecules tested on Plasmodium cynomolgi (assay: Cures in Plasmodium cynomolgi infected Rhesus monkeys (Macaca mulatta) on 0.316 mg/kg/day after 7 days; cured 0 of 2). Settings: not given.
Assay type: functional

Structure (SMILES) | Cures/no. of animals
CCCCCCOc1c(OC)cc(NC(C)CCCN)c2ncccc12 (stereo not given) | 0

What follows are molecules tested on Mus musculus (assay: Suppressive blood schizonticidal antimalarial activity evaluated in the trophozoite-induced Plasmodium berghei infection in mice (Mus musculus) at a dose 320 mg/kg). Settings: not given.
Assay type: functional
Outline: as §1

Structure (SMILES) | Delta MST
CCCCCCCCCCOc1c(OC)cc(NC(C)CCCN)c2ncccc12 (stereo not given) | 9.3
CCCCCCOc1c(OC)cc(NC(C)CCCN)c2ncccc12 (stereo not given) | 0.1

These molecules were tested on Mus musculus (assay: Suppressive blood schizonticidal antimalarial activity evaluated in the trophozoite-induced Plasmodium berghei infection in mice (Mus musculus) at a dose 160 mg/kg). Settings: not given.
Assay type: functional
Outline: as §1

Structure (SMILES) | Delta MST
COc1cc(NC(C)CCCN)c2nc(C)ccc2c1 (stereo not given) | 8.3
CCCCCCCCCCOc1c(OC)cc(NC(C)CCCN)c2ncccc12 (stereo not given) | 5.7

These molecules were tested on Plasmodium berghei (assay: Blood schizonticidal activity in trophozoite-induced Plasmodium berghei infected mice (Mus musculus) at 40 mg/kg; numbers cured). Settings: not given.
Assay type: functional
Outline: as §3

Structure (SMILES) | Cures
CCCC(CC)Oc1c(OC)cc(NC(C)CCCN)c2ncc(C)cc12 (stereo not given) | 1

What follows are molecules tested on Plasmodium cynomolgi (assay: Cures in Plasmodium cynomolgi infected Rhesus monkeys (Macaca mulatta) on 1 mg/kg/day after 7 days; cured 0 of 1). Settings: not given.
Assay type: functional

Structure (SMILES) | Cures/no. of animals
CCCC(CC)Oc1c(OC)cc(NC(C)CCCN)c2ncc(C)cc12 (stereo not given) | 0
CCCCCCCCCCOc1c(OC)cc(NC(C)CCCN)c2ncccc12 (stereo not given) | 0
CCCCCCCCCCCCOc1c(OC)cc(NC(C)CCCN)c2nccc(C)c12 (stereo not given) | 0

The molecules below were run on Plasmodium cynomolgi (assay: Cures in Plasmodium cynomolgi infected Rhesus monkeys (Macaca mulatta) on 0.1 mg/kg/day after 7 days; cured 0 of 1). Settings: not given.
Assay type: functional

Structure (SMILES) | Cures/no. of animals
CCCC(CC)Oc1c(OC)cc(NC(C)CCCN)c2ncc(C)cc12 (stereo not given) | 0
CCCCCCCCCCCCOc1c(OC)cc(NC(C)CCCN)c2nccc(C)c12 (stereo not given) | 0
